Test results from ChEMBL document CHEMBL1671627, “Increasing trends in antimicrobial resistance among clinically important anaerobes and Bacteroides fragilis isolates causing nosocomial infections: emerging resistance to carbapenems” (2008).
In brackets after ≈: the same amount, converted by molar mass.

Columns and labels:
Clostridium tertium [1] = assay: Antibacterial activity against beta-lactamase producing Clostridium tertium by CLSI agar dilution method in presence of clavulanate; type: functional
Method in brief: (§1)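 CLSI agar dilution MICs for anaerobic blood isolates (nonduplicate) collected from bloodstream-infection patients at a Taiwanese tertiary hospital, January–December 2006. Isolates were spotted by Steers replicator onto supplemented Brucella blood agar and incubated anaerobically for 48 h at 35°C. MIC was the lowest drug concentration inhibiting growth. Each run included B. fragilis ATCC 25285, B. thetaiotaomicron ATCC 29741 and E. lentum ATCC 43055 as quality-control strains.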

[2] = tested on: Clostridium paraputrificum; assay: Antibacterial activity against beta-lactamase producing Clostridium paraputrificum assessed as resistant isolates by CLSI agar dilution method in presence of clavulanate; type: functional
Method in brief: (§2)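 207 nonduplicate anaerobic blood isolates from patients with bloodstream infections at NTUH, collected January–December 2006. MICs were determined by agar dilution following CLSI guidelines. Inocula were applied with a Steers replicator onto supplemented Brucella blood agar and incubated 48 h at 35°C in an anaerobic chamber. MIC was the lowest concentration inhibiting growth. B. fragilis ATCC 25285, B. thetaiotaomicron ATCC 29741 and E. lentum ATCC 43055 served as controls in each run.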

[3] = tested on: Prevotella melaninogenica; assay: Antibacterial activity against Prevotella melaninogenica assessed as resistant isolates by CLSI agar dilution method in presence of clavulanate; type: functional; method in brief: as §2
[4] = tested on: Prevotella melaninogenica; assay: Antibacterial activity against Prevotella melaninogenica assessed as susceptible isolates by CLSI agar dilution method in presence of clavulanate; type: functional
Method in brief: (§3)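 Agar dilution per CLSI guidelines on nonduplicate anaerobic bloodstream isolates collected at NTUH, January to December 2006. Isolates were spotted by Steers replicator onto supplemented Brucella blood agar and incubated anaerobically for 48 h at 35°C. MIC was the lowest drug concentration that inhibited growth. B. fragilis ATCC 25285, B. thetaiotaomicron ATCC 29741 and E. lentum ATCC 43055 were run as QC in each run.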

Parvimonas micra [5] = assay: Antibacterial activity against beta-lactamase producing Micromonas micros by CLSI agar dilution method in presence of clavulanate; type: functional; method in brief: as §1
[6] = tested on: Fusobacterium necrophorum; assay: Antibacterial activity against Fusobacterium necrophorum by CLSI agar dilution method in presence of clavulanate; type: functional; method in brief: as §3
Fusobacterium nucleatum [7] = assay: Antibacterial activity against Fusobacterium nucleatum assessed as susceptible isolates by CLSI agar dilution method in presence of clavulanate; type: functional; method in brief: as §3
[8] = tested on: Clostridium paraputrificum; assay: Antibacterial activity against beta-lactamase producing Clostridium paraputrificum by CLSI agar dilution method in presence of clavulanate; type: functional; method in brief: as §1
Prevotella intermedia = assay: Antibacterial activity against Prevotella intermedia assessed as resistant isolates by CLSI agar dilution method in presence of clavulanate; type: functional; method in brief: as §2
Bacteroides fragilis = assay: Antibacterial activity against Bacteroides fragilis assessed as resistant isolates by CLSI agar dilution method in presence of clavulanate; type: functional; method in brief: as §2
[9] = tested on: Prevotella melaninogenica; assay: Antibacterial activity against Prevotella melaninogenica by CLSI agar dilution method in presence of clavulanate; type: functional; method in brief: as §3
Phocaeicola vulgatus [10] = assay: Antibacterial activity against beta-lactamase producing Bacteroides vulgatus assessed as resistant isolates by CLSI agar dilution method; type: functional
Bacteroides caccae [11] = assay: Antibacterial activity against beta-lactamase producing Bacteroides caccae by CLSI agar dilution method; type: functional
Clostridium tertium [12] = assay: Antibacterial activity against beta-lactamase producing Clostridium tertium assessed as resistant isolates by CLSI agar dilution method in presence of Tazobactam; type: functional; method in brief: as §2
Finegoldia magna = assay: Antibacterial activity against beta-lactamase producing Finegoldia magna by CLSI agar dilution method; type: functional
Prevotella bivia [13] = assay: Antibacterial activity against Prevotella bivia assessed as susceptible isolates by CLSI agar dilution method; type: functional
Prevotella bivia [14] = assay: Antibacterial activity against Prevotella bivia assessed as susceptible isolates by CLSI agar dilution method in presence of Tazobactam; type: functional; method in brief: as §3
Phocaeicola vulgatus [15] = assay: Antibacterial activity against beta-lactamase producing Bacteroides vulgatus by CLSI agar dilution method in presence of Tazobactam; type: functional; method in brief: as §1
Fusobacterium mortiferum [16] = assay: Antibacterial activity against Fusobacterium mortiferum assessed as resistant isolates by CLSI agar dilution method in presence of Tazobactam; type: functional; method in brief: as §2
Prevotella buccae [17] = assay: Antibacterial activity against Prevotella buccae assessed as susceptible isolates by CLSI agar dilution method in presence of Tazobactam; type: functional, Segatella buccae; method in brief: as §3
Clostridium tertium [18] = assay: Antibacterial activity against beta-lactamase producing Clostridium tertium assessed as susceptible isolates by CLSI agar dilution method in presence of Tazobactam; type: functional; method in brief: as §1
Prevotella bivia [19] = assay: Antibacterial activity against Prevotella bivia assessed as resistant isolates by CLSI agar dilution method; type: functional
[20] = tested on: Bacteroides thetaiotaomicron; assay: Antibacterial activity against beta-lactamase producing Bacteroides thetaiotaomicron assessed as resistant isolates by CLSI agar dilution method in presence of Tazobactam; type: functional; method in brief: as §2
[21] = tested on: Peptoniphilus asaccharolyticus; assay: Antibacterial activity against beta-lactamase producing Peptoniphilus asaccharolyticus assessed as susceptible isolates by CLSI agar dilution method; type: functional
Bacteroides uniformis [22] = assay: Antibacterial activity against beta-lactamase producing Bacteroides uniformis assessed as resistant isolates by CLSI agar dilution method; type: functional
Bacteroides caccae [23] = assay: Antibacterial activity against beta-lactamase producing Bacteroides caccae by CLSI agar dilution method in presence of Tazobactam; type: functional; method in brief: as §3
Prevotella buccae [24] = assay: Antibacterial activity against Prevotella buccae assessed as resistant isolates by CLSI agar dilution method in presence of Tazobactam; type: functional, Segatella buccae; method in brief: as §2
Fusobacterium nucleatum [25] = assay: Antibacterial activity against Fusobacterium nucleatum by CLSI agar dilution method in presence of Tazobactam; type: functional; method in brief: as §3
Bacteroides caccae [26] = assay: Antibacterial activity against beta-lactamase producing Bacteroides caccae assessed as resistant isolates by CLSI agar dilution method; type: functional
Fusobacterium nucleatum [27] = assay: Antibacterial activity against Fusobacterium nucleatum assessed as susceptible isolates by CLSI agar dilution method in presence of Tazobactam; type: functional; method in brief: as §3
Bacteroides uniformis [28] = assay: Antibacterial activity against beta-lactamase producing Bacteroides uniformis assessed as susceptible isolates by CLSI agar dilution method; type: functional
Fusobacterium mortiferum [29] = assay: Antibacterial activity against Fusobacterium mortiferum assessed as susceptible isolates by CLSI agar dilution method; type: functional
[30] = tested on: Peptostreptococcus anaerobius; assay: Antibacterial activity against beta-lactamase producing Peptostreptococcus anaerobius assessed as susceptible isolates by CLSI agar dilution method in presence of Tazobactam; type: functional; method in brief: as §1
Parvimonas micra [31] = assay: Antibacterial activity against beta-lactamase producing Micromonas micros assessed as resistant isolates by CLSI agar dilution method in presence of Tazobactam; type: functional; method in brief: as §2
[32] = tested on: Fusobacterium necrophorum; assay: Antibacterial activity against Fusobacterium necrophorum by CLSI agar dilution method; type: functional
[33] = tested on: Peptoniphilus asaccharolyticus; assay: Antibacterial activity against beta-lactamase producing Peptoniphilus asaccharolyticus assessed as susceptible isolates by CLSI agar dilution method in presence of Tazobactam; type: functional; method in brief: as §1
[34] = tested on: Fusobacterium necrophorum; assay: Antibacterial activity against Fusobacterium necrophorum assessed as resistant isolates by CLSI agar dilution method; type: functional
Clostridium tertium [35] = assay: Antibacterial activity against beta-lactamase producing Clostridium tertium assessed as susceptible isolates by CLSI agar dilution method; type: functional
Fusobacterium nucleatum [36] = assay: Antibacterial activity against Fusobacterium nucleatum assessed as resistant isolates by CLSI agar dilution method; type: functional
[37] = tested on: Fusobacterium necrophorum; assay: Antibacterial activity against Fusobacterium necrophorum assessed as susceptible isolates by CLSI agar dilution method; type: functional

Molecule CC1(C)S[C@@H]2[C@H](NC(=O)[C@H](N)c3ccc(O)cc3)C(=O)N2[C@H]1C(=O)O [AMOXICILLIN] has an MIC50 (Clostridium tertium [1]) of 0.5 µg/mL, an MIC90 (Clostridium tertium [1]) of 2 µg/mL and an Activity [2] of 4%. It also gave an Activity [3] of 6%, an Activity [4] of 81% and an MIC50 (Parvimonas micra [5]) of 0.25 µg/mL. It also gave an MIC90 (Parvimonas micra [5]) of 2 µg/mL, an MIC50 [6] of 2 µg/mL and an MIC90 [6] of 4 µg/mL. It also gave an Activity (Fusobacterium nucleatum [7]) of 89%, an MIC50 [8] of 0.5 µg/mL and an MIC90 [8] of 2 µg/mL. The Activity (Prevotella intermedia) was 6%, the Activity (Bacteroides fragilis) was 23% and the MIC50 [9] was 4 µg/mL. It also gave an MIC90 [9] of 16 µg/mL.

With CCN1CCN(C(=O)N[C@@H](C(=O)N[C@@H]2C(=O)N3[C@@H]2SC(C)(C)[C@@H]3C(=O)O)c2ccccc2)C(=O)C1=O [PIPERACILLIN] the Activity (Phocaeicola vulgatus [10]) was 65%, the MIC50 (Bacteroides caccae [11]) was greater than 128 µg/mL and the MIC90 (Bacteroides caccae [11]) was greater than 128 µg/mL. For the same molecule, the Activity (Clostridium tertium [12]) was 0%, the MIC50 (Finegoldia magna) was 0.12 µg/mL (≈ 0.232 µM) and the MIC90 (Finegoldia magna) was 8 µg/mL (≈ 15.5 µM). It also gave an Activity (Prevotella bivia [13]) of 71%, an Activity (Prevotella bivia [14]) of 100% and an MIC50 (Phocaeicola vulgatus [15]) of 8 µg/mL. For the same molecule, the MIC90 (Phocaeicola vulgatus [15]) was 16 µg/mL, the Activity (Fusobacterium mortiferum [16]) was 0% and the Activity (Prevotella buccae [17]) was 100%. For the same molecule, the Activity (Clostridium tertium [18]) was 100%, the Activity (Prevotella bivia [19]) was 22% and the Activity [20] was 0%. It also gave an Activity [21] of 97%, an Activity (Bacteroides uniformis [22]) of 65% and an MIC50 (Bacteroides caccae [23]) of 8 µg/mL. For the same molecule, the MIC90 (Bacteroides caccae [23]) was 16 µg/mL, the Activity (Prevotella buccae [24]) was 0% and the MIC50 (Fusobacterium nucleatum [25]) was 0.5 µg/mL. The MIC90 (Fusobacterium nucleatum [25]) was 2 µg/mL, the Activity (Bacteroides caccae [26]) was 65% and the Activity (Fusobacterium nucleatum [27]) was 100%. The Activity (Bacteroides uniformis [28]) was 35%, the Activity (Fusobacterium mortiferum [29]) was 90% and the Activity [30] was 97%. For the same molecule, the Activity (Parvimonas micra [31]) was 0%, the MIC50 [32] was 2 µg/mL (≈ 3.86 µM) and the MIC90 [32] was 8 µg/mL (≈ 15.5 µM). For the same molecule, the Activity [33] was 97%, the Activity [34] was 10% and the Activity (Clostridium tertium [35]) was 100%. The Activity (Fusobacterium nucleatum [36]) was 10% and the Activity [37] was 90%.
